# Only some compounds are listed: those with a hit (about 2.5% of all), similar ones and a draw of the others.
# HIV Env fusion – blocks HIV Env-driven cell-cell fusion; HeLa-JRFL Env/CEM21 cell fusion, luciferase; inhibition, % at 12.3 µM; 1.1% of 360,000 active;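 active = mean replicate inhibition score of at least 50 and every replicate individually at or above 50; inconclusive = only one of the two criteria met; inactive = mean below 50 and not all replicates reaching 50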;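 also: 0% = plate neutral controls and 100% = maraviroc near 300 nM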
# PAX8 reporter – inhibitors of PAX8 transcriptional activity in RMG-I cells. RMG-I TPO-luciferase reporter, SteadyGlo, 24 h. inhibition, % at 12.6 µM. 1.2% of 360,000 active. AID 652154;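 active = mean replicate inhibition at least 60% with every replicate also reaching 60%; inconclusive = only one of the two criteria is met; inactive = mean below 60% and not all replicates reaching 60%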;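 also: luciferase light reporting Pax8 driven TPO promoter activity; plate controls were median of neutral control wells for no effect and mitoxantrone controls for full effect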
# FN deposition inh – fibronectin deposition inhibition. AH1F fibroblasts, Alexa488-fibronectin deposition fluorescence, overnight. inhibition, % at 12.6 µM. 0.086% of 350,000 active. AID 743247;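 active = mean inhibition across replicates of 30% or more, regardless of how many single replicates reach that level; inconclusive = mean under 30% yet at least half of replicates reach 30%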;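 also: positive control wells lacked labelled fibronectin entirely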
#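 material = AH1F fibroblast monolayer depositing Alexa488-labelled fibronectin into matrix | amount = 10000 AH1F cells/well | buffer or medium = DMEM plus 2% serum, read in PBS | incubation = 1 h cell adhesion before compound, then overnight fibronectin incubation | detection = fluorescence at 485 nm excitation, 525 nm emission | evaluation = percent inhibition as loss of matrix-bound fibronectin fluorescence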
# N-glyco inh – blocks N-linked glycosylation in D54 reporter cells. D54 ERlucT glycosylation luciferase reporter, 24 h; percent of 100 nM tunicamycin response. reporter increase, % at 12.5 µM. 0.23% of 360,000 active. AID 588692;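 active = mean luciferase reporter signal, scaled so untreated is 0 and the glycosylation-blocking control 100, at or above a set limit in every replicate; inconclusive = mean reaches the limit but not every replicate does; inactive = mean below the limit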;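 also: luciferase carries N-glycosylation sites so blocking glycosylation raises the light; 0% = median of neutral control wells and 100% = median of 100 nM tunicamycin wells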
# EWS-Fli inh – blocks EWS/Fli oncoprotein-driven transcription; A673 NR0B1-luciferase reporter, viability-normalised; inhibition, % at 12.6 µM; 0.67% of 350,000 active; AID 651661;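 active = mean inhibition of at least 50% after viability correction, with every replicate also passing that limit; inconclusive = mean reaches 50% but only one of two replicates passes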;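 also: firefly luciferase signal divided by Alamar Blue viability fluorescence both relative to DMSO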
# MLL AF4-AF9 inh – inhibitors of human MLL-AF4/AF9 interaction | AlphaScreen, biotin-AF4 peptide binding to FLAG-AF9 | inhibition, % at 10 µM | 0.47% of 350,000 active;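 active = every replicate reaching a set inhibition limit, whatever the replicate mean, cut at about 25% in these data; inconclusive = mean inhibition reaches that limit but some replicates miss it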;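 also: 0% = plate neutral control median and 100% = total signal loss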
# Target sequence (P42568 whole entry, looked up): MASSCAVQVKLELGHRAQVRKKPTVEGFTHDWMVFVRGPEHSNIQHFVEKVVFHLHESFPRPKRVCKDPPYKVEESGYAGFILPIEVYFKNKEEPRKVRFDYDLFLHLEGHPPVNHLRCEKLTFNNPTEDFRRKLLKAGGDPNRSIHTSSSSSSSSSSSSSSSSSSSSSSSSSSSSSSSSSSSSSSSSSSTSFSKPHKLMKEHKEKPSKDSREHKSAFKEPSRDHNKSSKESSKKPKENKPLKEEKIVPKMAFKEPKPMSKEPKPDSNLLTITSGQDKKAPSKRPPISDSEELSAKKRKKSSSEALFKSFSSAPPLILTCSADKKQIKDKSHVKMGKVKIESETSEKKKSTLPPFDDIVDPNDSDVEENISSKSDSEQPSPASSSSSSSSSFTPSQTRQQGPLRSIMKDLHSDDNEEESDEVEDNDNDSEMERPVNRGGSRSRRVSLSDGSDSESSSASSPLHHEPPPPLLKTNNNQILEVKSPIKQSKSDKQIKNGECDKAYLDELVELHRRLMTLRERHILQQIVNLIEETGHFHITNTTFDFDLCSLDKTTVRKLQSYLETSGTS
# * marks the source's active call; other numbers are inactive results; u = inconclusive; x = not tested or not shown; [ ] = remark or other dose.
SMILES,HIV Env fusion,PAX8 reporter,FN deposition inh,N-glyco inh,EWS-Fli inh,MLL AF4-AF9 inh
O=[N+]([O-])c1ccc2c(c1)oc1ccccc12,-414.2,-5.1,4.2,1.8,x,x
COc1ccc(C(=O)/C(=C\c2ccco2)N2C=CC=CC2=C(C#N)C#N)cc1,x,x,x,0.1,x,x
CCOC(=O)c1cnc2c(C)cc(C)cc2c1NCCCN1CCOCC1,1.1,2.7,-0.7,29.2*,11.6,3.1
COc1ccc([Si](C)(C)[C@@H]2[C@@H](CCn3cc(CCO)nn3)O[C@]3(C(=O)N(Cc4ccc(N5CCOC5=O)cc4)c4ccccc43)[C@H]2C)cc1,21.6[16.7 µM],x,x,x,35.5,2.5
CNC(=O)NC(=O)COC(=O)c1cccc(S(=O)(=O)N2CC3(C)CC2CC(C)(C)C3)c1 (stereo not given),4.7,-5.4,0.7,-2.1,2.5,0.6
C[C@H]1CN([C@@H](C)CO)S(=O)(=O)c2ccc(/C=C/c3ccccc3)cc2O[C@@H]1CN(C)C(=O)Nc1cccc(F)c1,2.2[16.7 µM],62.0*,x,x,20.5,-0.2
CC(C1CC1)N(Cc1ccccc1)C(=S)Nc1ccccc1 (stereo not given),0.6,-5.7,2.7,0.1,8.7,-2.7
COc1cc2c3nnc(-c4ccc(F)cc4)c-3cn(Cc3ccccc3)c2cc1OC,-9.4,68.8*,-151.7,-17.2,42.0,1.8
CCN(CC)S(=O)(=O)c1cc([N+](=O)[O-])ccc1NNC(=O)Nc1ccc(F)cc1,57.4*,x,-0.3,-3.6,x,x
Cc1ccc(NC(=O)c2cc(-c3cc(Cl)ccc3C)n[nH]2)cc1NS(C)(=O)=O,65.0*,40.1,-11.3,0.3,19.4,3.6
CCNC(=O)C1CCCN(C(=O)c2ccc(F)c(Cl)c2)CC1 (stereo not given),33.6,76.3*,x,1.7,-6.2,-3.3
COc1ccc(Nc2nc(N)nc(CN3CCOCC3)n2)cc1,x,x,x,-0.3,x,x
O=C(C[C@H]1C[C@H]2c3cc(NC(=O)c4ccc5c(c4)OCO5)ccc3O[C@H]2[C@H](CO)O1)NCc1ccc(Oc2ccccc2)cc1,73.1*[16.7 µM],-4.2,-10.6,x,-10.4,1.9
O=C(O)c1cc2c([nH]c1=O)CCCC2,33.3,8.5,-1.9,2.2,x,x
COc1ccccc1C#Cc1ccc2c(c1)O[C@@H](CN(C)Cc1ccncc1)[C@H](C)CN([C@H](C)CO)S2(=O)=O,52.3*[16.7 µM],99.1*,x,x,37.6,2.2
Cc1ccc(-c2nc(CSCC(=O)NCc3cccnc3)c(C)o2)cc1,58.1*,x,7.1,-0.1,x,x
Cc1noc(C)c1S(=O)(=O)Nc1ccc2c(c1)C(=O)N([C@H](C)CO)C[C@H](C)[C@H](CN(C)C(=O)Nc1ccc(F)cc1)OCCCC[C@@H](C)O2,-9.3[16.7 µM],-10.7,-7.2,x,-6.6,2.9
CCCC[C@H](CN[C@@H](CNC)[C@H](C)CC)NCCC12CCC(CC1)C2,5.0,26.6,-2.1,-12.2,57.2*,5.5
COc1ccc(/C=N/NC(=O)c2[nH]c3ccc(Br)cc3c2-c2ccccc2)cc1,-114.5,102.0*,-13.1,3.7,x,x
COc1cccc(S(=O)(=O)N(C)C[C@H]2OCc3ccccc3-c3c(n(C)c4ccccc34)C(=O)N([C@@H](C)CO)C[C@H]2C)c1,-103.7[16.7 µM],85.6*,-7.2,x,24.8,6.6
CN(C[C@H](Cc1ccccc1)N(C[C@H](Cc1cccc2ccccc12)N(CCc1ccccc1)N=O)N=O)N=O,35.7,39.6,5.5,-5.4,10.4,-0.3
COc1ccc(S(=O)(=O)N[C@@H]2CC[C@@H](CC(=O)NCCc3ccncc3)O[C@@H]2CO)cc1,57.6*[16.7 µM],-16.9,x,x,-0.5,-0.2
COc1cc(/C=N\NC(=O)c2ccc(-c3ccccc3)cc2)cc(OC)c1O,x,74.5*,7.5,14.8,-10.8,0.7

# Bioassay records as filed in PubChem.
